Laboratory results reported in ChEMBL document CHEMBL1759852, “A comparative study of proapoptotic potential of cyano analogues of boswellic acid and 11-keto-boswellic acid” (Eur J Med Chem, 2011).
Active and inactive are the calls of the source. The calls are words filed in the database; no cut-off is given here.

Columns and labels:
[1] = tested on: HeLa; assay: Cytotoxicity against human HeLa cells after 48 hrs by MTT assay; type: functional, cell-based
In short: (§1)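 HL-60 (2 × 10^4/200 μl) or HeLa (1 × 10^4/200 μl) in RPMI-1640/MEM, 10% FCS, 37 °C, 5% CO2; treated 0.1–50 μM for 48 h, DMSO vehicle <0.2%. MTT added final 3 h; formazan dissolved in DMSO, OD 570 nm (reference 620 nm). IC50 as 50% viability versus untreated control; three experiments, CV <10%.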

[2] = tested on: HL-60; assay: Cytotoxicity against human HL60 cells after 48 hrs by MTT assay; type: functional, cell-based; conditions: HL-60, 48 h; in short: as §1
[3] = tested on: HL-60; assay: Induction of apoptosis in human HL60 cells assessed as late apoptotic cells at 0.3 uM after 6 hrs using Annexin-V-FITC/propidium iodide staining by flow cytometry (reference value: 1%); type: functional
In short: (§2)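 HL-60 cells (1 × 10^6/ml) treated 6 h at varied concentrations; camptothecin 4 μM 6 h positive control. AnnexinV-FITC and propidium iodide staining per kit; FL-1 versus FL-2 flow cytometry with quadrant statistics for apoptotic and necrotic populations; representative of three experiments.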

[4] = tested on: HL-60; assay: Induction of apoptosis in human HL60 cells assessed as cell shrinkage and apoptotic body formation at 0.5 uM after 9 hrs by scanning electron microscopy; type: functional, cell-based
In short: (§3)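 HL-60 seeded 2 × 10^5/ml in medium with 10% FCS, treated at 0.5 and 2 μM (DMSO stock; vehicle-only controls) for 9 h at 37 °C. Fixed 2.5% glutaraldehyde in 0.1 M phosphate pH 7.2 at 4 °C 1 h, post-fixed 1% OsO4 1 h, acetone-dehydrated, critical-point dried, gold-coated; surface ultrastructure by scanning electron microscopy.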

[5] = tested on: HL-60; assay: Cell cycle arrest in human HL60 cells assessed as accumulation at sub-G1 phase at 4 uM after 18 hrs by flow cytometry relative to control; type: functional
In short: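 HL-60 cells at 1 × 10^6/ml exposed 18 h; camptothecin 4 μM for 6 h as positive control. Cells pelleted 160 × g 5 min, PBS-washed, fixed in cold 70% alcohol overnight at −20 °C, RNase (400 μg/ml) digested, PI-stained; flow cytometry, hypo-diploid (<2n DNA) sub-G0/G1 fraction scored as apoptotic.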

[6] = tested on: HL-60; assay: Induction of apoptosis in human HL60 cells assessed as late apoptotic cells at 4 uM after 6 hrs using Annexin-V-FITC/propidium iodide staining by flow cytometry (reference value: 1%); type: functional; in short: as §2
[7] = tested on: HL-60; assay: Induction of apoptosis in human HL60 cells assessed as late apoptotic cells at 1 uM after 6 hrs using Annexin-V-FITC/propidium iodide staining by flow cytometry (reference value: 1%); type: functional; in short: as §2
[8] = tested on: HL-60; assay: Induction of apoptosis in human HL60 cells assessed as early apoptotic cells at 4 uM after 6 hrs using Annexin-V-FITC/propidium iodide staining by flow cytometry (reference value: 6%); type: functional; in short: as §2
[9] = tested on: HL-60; assay: Induction of apoptosis in human HL60 cells assessed as late apoptotic cells at 2 uM after 6 hrs using Annexin-V-FITC/propidium iodide staining by flow cytometry (reference value: 1%); type: functional; in short: as §2
[10] = tested on: HL-60; assay: Induction of apoptosis in human HL60 cells assessed as nuclear condensation and blebbing at 0.5 to 2 uM after 9 hrs Hoechst 33258 staining by fluorescence microscopy; type: functional, cell-based
In short: (§4)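 HL-60 cells (2 × 10^6/3 ml) treated 9 h, washed twice in PBS, fixed and stained with Hoechst 33258; nuclear morphology and apoptotic bodies examined by inverted fluorescence microscopy.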

[11] = tested on: HL-60; assay: Induction of apoptosis in human HL60 cells assessed as increase in scattered apoptotic bodies formation at 0.5 uM after 9 hrs using Hoechst 33258 staining by fluorescence microscopy; type: functional, cell-based; in short: as §4
[12] = tested on: HL-60; assay: Induction of apoptosis in human HL60 cells assessed as loss of cell cytoplasmic volume at 2 uM after 9 hrs by scanning electron microscopy; type: functional, cell-based; in short: as §3
[13] = tested on: HL-60; assay: Induction of apoptosis in human HL60 cells assessed as early apoptotic cells at 1 uM after 6 hrs using Annexin-V-FITC/propidium iodide staining by flow cytometry (reference value: 6%); type: functional; in short: as §2
[14] = tested on: HL-60; assay: Induction of apoptosis in human HL60 cells assessed as early apoptotic cells at 2 uM after 6 hrs using Annexin-V-FITC/propidium iodide staining by flow cytometry (reference value: 6%); type: functional; in short: as §2
[15] = tested on: HL-60; assay: Induction of apoptosis in human HL60 cells assessed as smoothening of cell surface and blebbing of plasma membrane at 0.5 uM after 9 hrs by scanning electron microscopy; type: functional, cell-based; in short: as §3
[16] = tested on: HL-60; assay: Induction of apoptosis in human HL60 cells assessed as early apoptotic cells at 0.3 uM after 6 hrs using Annexin-V-FITC/propidium iodide staining by flow cytometry (reference value: 6%); type: functional; in short: as §2
[17] = tested on: HL-60; assay: Induction of apoptosis in human HL60 cells assessed as apoptotic cells at 2 uM after 9 hrs by scanning electron microscopy; type: functional, cell-based; in short: as §3

| SMILES | IC50 [1] [µM] | IC50 [2] [µM] | also measured |
| --- | --- | --- | --- |
| CCCCOC(=O)[C@@]1(C)c2oncc2C[C@@]2(C)[C@H]1CC[C@]1(C)[C@@H]2CC=C2[C@@H]3[C@@H](C)[C@H](C)CC[C@]3(C)CC[C@]21C | 50 | 50 |  |
| CCCCOC(=O)[C@@]1(C)C(=O)C(C#N)=C[C@]2(C)[C@H]3CC=C4[C@@H]5[C@@H](C)[C@H](C)CC[C@]5(C)CC[C@@]4(C)[C@]3(C)CC[C@@H]12 | 7.9 | 0.42 | Activity [3]: 2%; Activity [4]: Active; Activity [5]: 76%; Activity [6]: 1%; Activity [7]: 1%; Activity [8]: 12%; Activity [9]: 2%; Activity [10]: Active; Activity [11]: Active; Activity [12]: Active; Activity [13]: 10%; Activity [14]: 11%; Activity [15]: Active; Activity [16]: 9%; Activity [17]: Active |
| CCCCOC(=O)[C@]1(C)[C@@H]2CC[C@]3(C)[C@H](C(=O)C=C4[C@@H]5[C@@H](C)[C@H](C)CC[C@]5(C)CC[C@]43C)[C@@]2(C)CC[C@H]1OC(C)=O | 40 | 30 |  |
| CCCCOC(=O)[C@@]1(C)[C@H](O)CC[C@@]2(C)[C@H]1CC[C@]1(C)[C@@H]2CC=C2[C@@H]3[C@@H](C)[C@H](C)CC[C@]3(C)CC[C@]21C | > 50 | > 50 |  |
| C[C@H]1[C@H](C)CC[C@]2(C)CC[C@]3(C)C(=CC(=O)[C@@H]4[C@@]5(C)CC(C(N)=O)[C@H](O)[C@](C)(N)[C@@H]5CC[C@]43C)[C@H]12 (stereo partly specified) | > 50 | > 50 |  |
| C[C@H]1[C@H](C)CC[C@]2(C)CC[C@]3(C)C(=CC[C@@H]4[C@@]5(C)CC(C(N)=O)[C@H](O)[C@](C)(N)[C@@H]5CC[C@]43C)[C@H]12 (stereo partly specified) | > 50 | 37 |  |
| CCCCOC(=O)[C@@]1(C)C(=O)CC[C@]2(C)[C@H]3CC=C4[C@@H]5[C@@H](C)[C@H](C)CC[C@]5(C)CC[C@@]4(C)[C@]3(C)CC[C@@H]12 | > 50 | > 50 |  |
| C[C@H]1[C@H](C)CC[C@]2(C)CC[C@]3(C)C(=CC(=O)[C@@H]4[C@@]5(C)CC(C(N)=O)[C@H](O)[C@](C)(N=C=O)[C@@H]5CC[C@]43C)[C@H]12 (stereo partly specified) | 45 | 24 |  |
| CCCCOC(=O)[C@@]1(C)C(=O)/C(=C\O)C[C@]2(C)[C@H]3CC=C4[C@@H]5[C@@H](C)[C@H](C)CC[C@]5(C)CC[C@@]4(C)[C@]3(C)CC[C@@H]12 | 44 | 33 |  |
| CCCCOC(=O)[C@]1(C)[C@@H]2CC[C@]3(C)[C@H](C(=O)C=C4[C@@H]5[C@@H](C)[C@H](C)CC[C@]5(C)CC[C@]43C)[C@@]2(C)CC(C#N)[C@@H]1O (stereo partly specified) | 30 | 14 |  |
| CCCCOC(=O)[C@]1(C)[C@@H]2CC[C@]3(C)[C@H](CC=C4[C@@H]5[C@@H](C)[C@H](C)CC[C@]5(C)CC[C@]43C)[C@@]2(C)CC[C@H]1OC(C)=O | > 50 | 28 |  |
| C[C@H]1[C@H](C)CC[C@]2(C)CC[C@]3(C)C(=CC(=O)[C@@H]4[C@@]5(C)CC(C(N)=O)[C@H](O)[C@](C)(C(=O)O)[C@@H]5CC[C@]43C)[C@H]12 (stereo partly specified) | > 50 | > 50 |  |
| CCCCOC(=O)[C@]1(C)[C@@H]2CC[C@]3(C)[C@H](CC=C4[C@@H]5[C@@H](C)[C@H](C)CC[C@]5(C)CC[C@]43C)[C@@]2(C)CC(C#N)[C@@H]1O (stereo partly specified) | > 50 | > 50 |  |
